From PubChem
Beta2AR agonist: agonists of human beta-2 adrenergic receptor inducing internalization. Am2.2-beta2AR cells, FAP receptor internalization, flow cytometry. response, % (test concentration not listed). 340,000 compounds, 0.43% hits;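 active = response above a set limit, near 3 SD of response in nonfluorescent compounds, cut at about 42% in these data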
TAAR1 ag: agonists of human TAAR1; Q96RJ0; CHO RD-HGA16 TAAR1, Fluo-8 calcium fluorescence; vehicle wells 0%, saturating PEA agonist 100%; activation, % at 3 µM; 360,000 compounds, 0.99% hits;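 active = activation above the mean activation of all test compounds in the run plus 3 SD, cut at about 38% in these data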
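Test system: RD-HGA16 (CHO) cells co-expressing Gα16 and hTAAR1 / Benchmarks: DMSO vehicle as 0%, PEA at EC100 as 100% / Repeats: no replicates (n 1) / Measure: % activation from peak over basal fluorescence ratio, DMSO-to-PEA scaled / Timing: 17-24 h plating, Fluo-8 75 min 37 °C, 30 min RT / Technique: kinetic Fluo-8 calcium fluorescence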
MC4R ag barr: agonists of human melanocortin 4 receptor (MC4R) beta-arrestin; P32245; U2OS MC4R beta-arrestin complementation, luminescence; percent of melanotan II response, DMSO zero; activation, % at 8.9 µM; 360,000 compounds, 0.98% hits; AID 540308;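 active = activation above a per-plate cutoff, the mean activation of sample wells on that plate plus 3 SD, cut at about 8% in these data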
m5-HT2A agonist: agonists of mouse serotonin 5-HT2A receptor (HTR2A); P35363; CHO-K1 mHTR2A beta-arrestin complementation, luminescence; percent of 30 µM serotonin response; 360,000 compounds, 0.66% hits; AID 624169; activation, % at 7.6 µM;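 active = activation above a run cutoff, the mean activation of all tested compounds plus 3 SD, cut at about 14% in these data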;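 note: 0% = plate median of compound wells and 100% = 30 µM serotonin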
Target sequence (P35363 whole entry, looked up): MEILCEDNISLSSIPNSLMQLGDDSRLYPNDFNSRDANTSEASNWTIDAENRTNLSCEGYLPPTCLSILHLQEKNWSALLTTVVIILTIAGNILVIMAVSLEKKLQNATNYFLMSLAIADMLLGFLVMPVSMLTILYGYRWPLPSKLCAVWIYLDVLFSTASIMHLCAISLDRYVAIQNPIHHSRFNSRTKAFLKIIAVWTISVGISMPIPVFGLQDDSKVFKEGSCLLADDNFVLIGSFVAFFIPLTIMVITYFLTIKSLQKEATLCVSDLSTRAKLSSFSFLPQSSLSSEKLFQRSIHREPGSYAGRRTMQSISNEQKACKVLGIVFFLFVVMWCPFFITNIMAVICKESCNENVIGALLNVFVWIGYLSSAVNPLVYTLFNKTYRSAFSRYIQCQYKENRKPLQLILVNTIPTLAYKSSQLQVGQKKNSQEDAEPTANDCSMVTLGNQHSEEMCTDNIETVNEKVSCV
TAAR1 antagonist: human TAAR1 antagonism; CHO RD-HGA16 TAAR1, Fluo-8 calcium fluorescence, antagonist; inhibition, % at 3 µM; 360,000 compounds, 1.5% hits; AID 624466;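 active = inhibition above a per-plate cutoff, the mean inhibition of test compounds on that plate plus 3 SD, cut at about 49% in these data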;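 note: 0% = DMSO plus EC80 beta-PEA response and 100% = DMSO alone without agonist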
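Material: CHO RD-HGA16 cells bearing hTAAR1; compound dosing: one-point dosing, 3 µM nominal final; schedule: dye loading 75 min at 37 °C, then 30 min room temperature; measured by: calcium fluorescence with Fluo-8; control set: vehicle and agonist controls; replication: n of 1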
MC4R antagonist: blocks human MC4R cAMP signaling; P32245; MC4R-expressing cells, MTII-stimulated cAMP, LANCE TR-FRET; inhibition, % at 6.5 µM; 360,000 compounds, 0.48% hits;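 active = inhibition above its plate's cutoff, the mean of tested wells on that plate plus 3 SD, cut at about 29% in these data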;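 note: 0% = Melanotan II alone and 100% = Melanotan II plus saturating MCL0020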
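Material: U2OS-MC4R stable cell line | Reagent: Melanotan II challenge after compound preincubation | Doses: One concentration, 6.5 µM nominal | Incubation: 30-min compound preincubation, 1-h Melanotan II challenge, 1-h detection, room temperature | Signal: TR-FRET cAMP assay | Replicates: One well per compound, no replicates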
nonsel antag count: nonselective antagonist in TAAR1 antagonist counter-screen. shares compounds with TAAR1 antagonist. counterscreen cell line, calcium fluorescence, antagonist mode. inhibition, % at 3 µM. 2,400 compounds, 77% hits. AID 651780; in the data active = inhibition above about 22%;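 note: CHO-Ga16 host cells stimulated with ATP at an EC80 level; 0% = agonist EC80 plus vehicle and 100% = vehicle without agonist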
TAAR1 antag conf: human TAAR1 antagonism, confirmed; shares compounds with TAAR1 antagonist; TAAR1-expressing cells, fluorescence antagonist read-out; inhibition, % at 3 µM; 2,400 compounds, 40% hits; AID 651785; in the data active = inhibition above about 49%;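 note: CHO-Ga16 host cells challenged with agonist PEA near its EC80; 0% = agonist at EC80 plus vehicle and 100% = vehicle with no agonist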
Ga16 ag counter: nonselective Ga16 agonist in TAAR1 antagonist counter-screen; 2,400 compounds, 18% hits; shares compounds with TAAR1 antagonist; Ga16-expressing cells, calcium fluorescence, agonist counterscreen; activation, % at 3 µM; in the data active = activation above about 12%;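 note: 0% = vehicle wells and 100% = saturating stimulus response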
TAAR1 ag counter: counter-screen for human TAAR1 antagonists: TAAR1 agonists; shares compounds with TAAR1 antagonist; hTAAR1 cell line, fluorescence activation, agonist mode; activation, % at 3 µM; 2,400 compounds, 2% hits; in the data active = activation above about 37%;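 note: CHO cells stably expressing TAAR1 with calcium dye readout; 0% = DMSO vehicle and 100% = full agonist response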
* marks the source's active call; other numbers are inactive results. The list is not random: actives were taken first. Their share in the collection is about 4.3%.

`CC1=CC(=O)C=CC1=Nc1ccc(N(C)C)cc1` gave TAAR1 ag 1, m5-HT2A agonist -1 and TAAR1 antagonist -13.
`COc1cc(/C=C2/SC(=S)N(CCC(=O)Nc3cccnc3)C2=O)cc(OC)c1OC` gave TAAR1 ag 11, MC4R ag barr 3, m5-HT2A agonist 2, TAAR1 antagonist 60*, MC4R antagonist 9, nonsel antag count 30*, TAAR1 antag conf 51*, Ga16 ag counter 10 and TAAR1 ag counter 16.
For CC(C)(C)OC(=O)NCc1ccc(CNC(=O)c2nc[nH]c2C(=O)N2CCN(C(=O)OC(C)(C)C)CC2)cc1 the results were Beta2AR agonist 15, TAAR1 ag 26, MC4R ag barr 1, m5-HT2A agonist 6, TAAR1 antagonist 61*, MC4R antagonist 5, nonsel antag count 35*, TAAR1 antag conf 52*, Ga16 ag counter 16* and TAAR1 ag counter 19.
For CCOc1ccccc1NC(=O)c1cc(-c2ccccn2)nc2ccccc12 the results were Beta2AR agonist -7, TAAR1 ag 26, MC4R ag barr -2, m5-HT2A agonist 1, TAAR1 antagonist 55*, MC4R antagonist 0, nonsel antag count 21, TAAR1 antag conf 46, Ga16 ag counter 9 and TAAR1 ag counter 7.
COc1cccc(NC(=O)CN(C)C(=O)c2cc(-c3ccccc3)nc3ccc(C)cc23)c1 was read as Beta2AR agonist 13, TAAR1 ag 11, MC4R ag barr -1, m5-HT2A agonist -5, TAAR1 antagonist 74*, MC4R antagonist 19, nonsel antag count 40*, TAAR1 antag conf 61*, Ga16 ag counter 10 and TAAR1 ag counter 7.
Screening COCCN(C(=O)Cc1cccs1)C(C(=O)NCc1ccc(OC)cc1)c1ccc(C(C)C)cc1 (configuration not stated) returned Beta2AR agonist -6, TAAR1 ag 15, MC4R ag barr 3, m5-HT2A agonist -1, TAAR1 antagonist 64*, MC4R antagonist 9, nonsel antag count 29*, TAAR1 antag conf 54*, Ga16 ag counter 10 and TAAR1 ag counter 13.
For O=C(c1cccc(C(=O)N2CCN(c3ccccc3F)CC2)c1)N1CCN(c2ccccc2F)CC1 the results were Beta2AR agonist 4, TAAR1 ag 11, MC4R ag barr 1, m5-HT2A agonist 1, TAAR1 antagonist 68*, MC4R antagonist -2, nonsel antag count 27*, TAAR1 antag conf 36, Ga16 ag counter 9 and TAAR1 ag counter 5.
For Cc1ccc(Cn2c(C3CCCN3c3nc(C)cs3)nc3cc(C(F)(F)F)ccc32)cc1 (configuration not stated) the results were Beta2AR agonist 7, MC4R ag barr 3, m5-HT2A agonist 5 and MC4R antagonist 9.
`CCCc1nn(C)c(C(=O)Nc2ccc(C)c(C)c2)c1Cl` gave Beta2AR agonist 0, TAAR1 ag -1, MC4R ag barr 4, m5-HT2A agonist 5, TAAR1 antagonist 4 and MC4R antagonist 7.
For CN1OC[C@@H]2CN(Cc3ccccc3)[C@H](c3ccc(-n4ccnc4)cc3)C[C@@H]21 the results were TAAR1 ag 4, m5-HT2A agonist 4 and TAAR1 antagonist -23.
For Cc1c(C)c2ccc(OCC(=O)NCCCN3CCCC3=O)cc2oc1=O the results were Beta2AR agonist 2, TAAR1 ag 0, MC4R ag barr -3, m5-HT2A agonist 7, TAAR1 antagonist -14 and MC4R antagonist 2.
Screening COc1ccccc1NS(=O)(=O)c1ccc2c(c1)OCCO2 returned Beta2AR agonist 1, TAAR1 ag 1, MC4R ag barr 2, m5-HT2A agonist -12, TAAR1 antagonist 3 and MC4R antagonist 13.
`O=C(c1ccc(-c2nc3ccccc3s2)o1)N1CCN(c2ccccc2O)CC1` gave Beta2AR agonist 13, TAAR1 ag 6, MC4R ag barr -1, m5-HT2A agonist 5, TAAR1 antagonist 64*, MC4R antagonist 21, nonsel antag count 29*, TAAR1 antag conf 43, Ga16 ag counter 4 and TAAR1 ag counter 3.
`C[C@H](CO)N1C[C@H](C)[C@H](CN(C)C(=O)Nc2cccc3ccccc23)Oc2ncc(Br)cc2C1=O` gave TAAR1 ag 4 and TAAR1 antagonist -1.
`COc1ccc(NC(=S)N(CCCN2CCCC2)Cc2cccs2)cc1` gave Beta2AR agonist -2, TAAR1 ag 4, MC4R ag barr -3, m5-HT2A agonist 1, TAAR1 antagonist 1 and MC4R antagonist -5.
Screening CC(OC(=O)CC1CC2CCC1C2)C(=O)Nc1cccc(S(=O)(=O)N2CCOCC2)c1 (configuration not stated) returned Beta2AR agonist -8, TAAR1 ag 3, MC4R ag barr 0, m5-HT2A agonist 5, TAAR1 antagonist -2 and MC4R antagonist 6.
Cc1ccc(NC(=O)CSc2nnc(C)c(=O)n2N)cc1Cl was read as Beta2AR agonist -7, TAAR1 ag 16, MC4R ag barr -3, m5-HT2A agonist 5, TAAR1 antagonist -26 and MC4R antagonist -2.
`CCO[C@@H]1OC(C(=O)Nc2ccccc2)=C[C@H](c2ccc3c(c2)OCO3)[C@H]1CCCO` gave Beta2AR agonist -5, TAAR1 ag 19, MC4R ag barr -1, m5-HT2A agonist -3, TAAR1 antagonist 49*, MC4R antagonist 10, nonsel antag count 19, TAAR1 antag conf 25, Ga16 ag counter 6 and TAAR1 ag counter 7.
`CC(=O)c1ccc(NC(=O)c2ccc(CSc3ccccc3)o2)cc1` gave Beta2AR agonist -2, TAAR1 ag 4, MC4R ag barr 2, m5-HT2A agonist -3, TAAR1 antagonist 95*, MC4R antagonist 16, nonsel antag count 28*, TAAR1 antag conf 80*, Ga16 ag counter 5 and TAAR1 ag counter -2.
